Activity calls are given as the source filed them.
How the values were obtained:
[1] = biological target: T1, ATP-dependent translocase ABCB1 (Homo sapiens, UniProt P08183); assay: Inhibition of MDR1 (unknown origin) expressed in MDCK cells assessed as reduction in calcein-AM efflux preincubated for 30 mins followed by calcein-AM addition measured after 30 mins by fluorescence assay; assay type: cell-based
Procedure, shortened: (§1)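 Competition with P-gp-mediated efflux of the pro-fluorescent substrate calcein-AM in MDCK-MDR1 cells, reported as EC50. Means of three independent experiments, samples in duplicate.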

[2] = biological target: T1, ATP-dependent translocase ABCB1; assay: Inhibition of MDR1 (unknown origin) expressed in MDCK cells assessed as reduction in ATP consumption after 2 hrs by ATPlite assay; assay type: cell-based
Procedure, shortened: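 ATP cell level depletion measured in MDCK-MDR1 cells. Means of three independent experiments, samples analysed in duplicate.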

[3] = Efflux ratio of apparent permeability from basolateral to apical over apical to basolateral side in human Caco2 cells at 100 uM after 120 mins; assay type: ADME, cell-based; conditions: Caco-2
Procedure, shortened: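 Bidirectional permeability across Caco-2 monolayers. Papp expressed as the basolateral-to-apical over apical-to-basolateral (BA/AB) ratio. Values from two independent experiments. A ratio >2 is read as substrate behaviour, <2 as inhibitor.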

[4] = biological target: T1, ATP-dependent translocase ABCB1; assay: Inhibition of MDR1 (unknown origin) expressed in MDCK cells assessed as increase in doxorubicin-induced cytotoxicity at 10 uM after 48 hrs by MTT assay relative to control; assay type: cell-based; design: scale not given: the % may be the effect or the level left
Procedure, shortened: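 MDCK-MDR1 cells treated for 48 h with compound at 10 μM, alone or together with doxorubicin at 10 μM. Antiproliferative effect compared with doxorubicin 10 μM alone.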

[5] = biological target: T2, Broad substrate specificity ATP-binding cassette transporter ABCG2 (Homo sapiens, UniProt Q9UNQ0); assay: Inhibition of BCRP (unknown origin) expressed in MDCK cells assessed as reduction in Hoechst 33342 efflux at 100 uM preincubated for 30 mins followed by Hoechst 3334 addition measured after 30 mins by fluorescence assay; assay type: cell-based; conditions: 0.5 h
T2 sequence (Q9UNQ0 whole entry): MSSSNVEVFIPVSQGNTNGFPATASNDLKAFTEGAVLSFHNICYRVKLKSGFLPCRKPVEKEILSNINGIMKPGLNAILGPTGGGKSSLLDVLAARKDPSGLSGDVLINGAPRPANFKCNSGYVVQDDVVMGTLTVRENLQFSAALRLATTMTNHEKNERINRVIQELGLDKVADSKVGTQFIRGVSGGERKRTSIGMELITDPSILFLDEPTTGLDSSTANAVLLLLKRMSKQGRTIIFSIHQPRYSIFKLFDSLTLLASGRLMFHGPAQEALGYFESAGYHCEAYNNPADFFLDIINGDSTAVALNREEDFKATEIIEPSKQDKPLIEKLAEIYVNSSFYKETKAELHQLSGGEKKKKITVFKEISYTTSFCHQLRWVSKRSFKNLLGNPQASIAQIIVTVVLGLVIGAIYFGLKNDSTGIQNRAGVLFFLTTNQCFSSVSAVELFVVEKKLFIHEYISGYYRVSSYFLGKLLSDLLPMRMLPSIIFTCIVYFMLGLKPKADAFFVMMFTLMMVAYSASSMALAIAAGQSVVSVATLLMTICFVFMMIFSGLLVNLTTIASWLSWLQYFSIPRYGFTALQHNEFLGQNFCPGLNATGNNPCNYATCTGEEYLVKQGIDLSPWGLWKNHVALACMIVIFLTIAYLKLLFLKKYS
Procedure, shortened: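 Interference with BCRP-mediated transport of the fluorescent substrate Hoechst 33342. Not active defined at 100 μM. Means of three independent experiments, duplicate samples.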

[6] = system: MDCK; assay: Downregulation of MDR1 protein expression in MDCK-MDR1 cells at 10 uM after 48 hrs by immunoblot analysis; assay type: functional, cell-based; conditions: Canis lupus familiaris
Procedure, shortened: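 Immunoblot of P-gp in MDCK-MDR1 cells treated at 10 μM for 48 h, with untreated cells as control. Protein extracted after incubation, actin used as loading control. Blot representative of 3 experiments.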

[7] = biological target: T3, Multidrug resistance-associated protein 1 (Homo sapiens, UniProt P33527); assay: Inhibition of MRP1 (unknown origin) expressed in MDCK cells assessed as reduction in calcein-AM efflux at 100 uM preincubated for 30 mins followed by calcein-AM addition measured after 30 mins by fluorescence assay; assay type: cell-based; conditions: 0.5 h
T3 sequence (P33527 whole entry): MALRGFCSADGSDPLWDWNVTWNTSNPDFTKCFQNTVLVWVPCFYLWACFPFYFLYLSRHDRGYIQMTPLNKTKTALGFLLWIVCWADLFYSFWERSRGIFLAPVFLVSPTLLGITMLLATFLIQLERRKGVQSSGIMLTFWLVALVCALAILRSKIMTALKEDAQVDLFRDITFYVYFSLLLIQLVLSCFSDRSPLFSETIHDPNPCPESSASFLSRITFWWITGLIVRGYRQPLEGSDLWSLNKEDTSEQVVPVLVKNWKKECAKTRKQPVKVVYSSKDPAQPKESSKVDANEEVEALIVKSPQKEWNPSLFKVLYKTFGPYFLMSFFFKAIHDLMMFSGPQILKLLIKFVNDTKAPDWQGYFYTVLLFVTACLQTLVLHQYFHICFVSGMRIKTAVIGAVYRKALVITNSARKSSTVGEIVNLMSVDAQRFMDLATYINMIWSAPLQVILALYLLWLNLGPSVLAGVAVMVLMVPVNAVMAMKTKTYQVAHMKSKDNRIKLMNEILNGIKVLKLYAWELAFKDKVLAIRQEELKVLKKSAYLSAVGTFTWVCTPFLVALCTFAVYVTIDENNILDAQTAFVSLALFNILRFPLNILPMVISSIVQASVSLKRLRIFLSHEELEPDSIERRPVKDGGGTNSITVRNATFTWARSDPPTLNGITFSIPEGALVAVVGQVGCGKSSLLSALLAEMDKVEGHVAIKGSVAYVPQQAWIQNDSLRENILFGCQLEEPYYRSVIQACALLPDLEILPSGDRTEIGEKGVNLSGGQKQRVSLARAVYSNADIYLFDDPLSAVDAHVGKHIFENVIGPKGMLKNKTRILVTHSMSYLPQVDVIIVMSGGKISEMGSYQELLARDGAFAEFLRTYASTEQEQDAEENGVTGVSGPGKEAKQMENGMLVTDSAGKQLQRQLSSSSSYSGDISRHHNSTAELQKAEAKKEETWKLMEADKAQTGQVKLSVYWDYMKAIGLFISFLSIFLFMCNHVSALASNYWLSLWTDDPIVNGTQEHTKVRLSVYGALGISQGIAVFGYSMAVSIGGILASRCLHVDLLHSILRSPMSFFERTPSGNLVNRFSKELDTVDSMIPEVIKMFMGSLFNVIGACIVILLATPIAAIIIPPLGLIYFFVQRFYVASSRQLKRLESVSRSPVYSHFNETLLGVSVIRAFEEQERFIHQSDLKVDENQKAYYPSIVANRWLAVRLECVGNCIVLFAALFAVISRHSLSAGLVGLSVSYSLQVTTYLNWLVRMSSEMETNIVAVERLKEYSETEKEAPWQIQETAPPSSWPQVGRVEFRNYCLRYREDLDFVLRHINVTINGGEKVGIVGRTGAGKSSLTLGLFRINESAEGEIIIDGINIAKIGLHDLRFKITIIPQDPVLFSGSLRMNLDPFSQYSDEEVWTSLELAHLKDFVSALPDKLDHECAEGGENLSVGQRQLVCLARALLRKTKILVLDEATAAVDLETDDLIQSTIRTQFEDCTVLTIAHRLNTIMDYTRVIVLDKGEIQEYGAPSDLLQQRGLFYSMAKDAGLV
Procedure, shortened: (§2)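 Interference with MRP1-mediated transport of pro-fluorescent calcein-AM, reported as EC50. Not active defined at 100 μM. Means of three independent experiments, duplicate samples.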

[8] = system: MDCK; assay: Cytotoxicity against MDCK cells over-expressing MDR1 at 0.1 to 25 uM after 48 to 72 hrs by MTT assay; assay type: ADME, cell-based, Canis lupus familiaris; conditions: dog
[9] = Inhibition of P-gp (unknown origin); design: species or system Homo sapiens; procedure, shortened: as §1
[10] = biological target: T3, Multidrug resistance-associated protein 1; assay: Inhibition of MRP1 (unknown origin) expressed in MDCK cells assessed as reduction in calcein-AM efflux preincubated for 30 mins followed by calcein-AM addition measured after 30 mins by fluorescence assay; assay type: cell-based; procedure, shortened: as §2

T1 sequence (P08183 whole entry): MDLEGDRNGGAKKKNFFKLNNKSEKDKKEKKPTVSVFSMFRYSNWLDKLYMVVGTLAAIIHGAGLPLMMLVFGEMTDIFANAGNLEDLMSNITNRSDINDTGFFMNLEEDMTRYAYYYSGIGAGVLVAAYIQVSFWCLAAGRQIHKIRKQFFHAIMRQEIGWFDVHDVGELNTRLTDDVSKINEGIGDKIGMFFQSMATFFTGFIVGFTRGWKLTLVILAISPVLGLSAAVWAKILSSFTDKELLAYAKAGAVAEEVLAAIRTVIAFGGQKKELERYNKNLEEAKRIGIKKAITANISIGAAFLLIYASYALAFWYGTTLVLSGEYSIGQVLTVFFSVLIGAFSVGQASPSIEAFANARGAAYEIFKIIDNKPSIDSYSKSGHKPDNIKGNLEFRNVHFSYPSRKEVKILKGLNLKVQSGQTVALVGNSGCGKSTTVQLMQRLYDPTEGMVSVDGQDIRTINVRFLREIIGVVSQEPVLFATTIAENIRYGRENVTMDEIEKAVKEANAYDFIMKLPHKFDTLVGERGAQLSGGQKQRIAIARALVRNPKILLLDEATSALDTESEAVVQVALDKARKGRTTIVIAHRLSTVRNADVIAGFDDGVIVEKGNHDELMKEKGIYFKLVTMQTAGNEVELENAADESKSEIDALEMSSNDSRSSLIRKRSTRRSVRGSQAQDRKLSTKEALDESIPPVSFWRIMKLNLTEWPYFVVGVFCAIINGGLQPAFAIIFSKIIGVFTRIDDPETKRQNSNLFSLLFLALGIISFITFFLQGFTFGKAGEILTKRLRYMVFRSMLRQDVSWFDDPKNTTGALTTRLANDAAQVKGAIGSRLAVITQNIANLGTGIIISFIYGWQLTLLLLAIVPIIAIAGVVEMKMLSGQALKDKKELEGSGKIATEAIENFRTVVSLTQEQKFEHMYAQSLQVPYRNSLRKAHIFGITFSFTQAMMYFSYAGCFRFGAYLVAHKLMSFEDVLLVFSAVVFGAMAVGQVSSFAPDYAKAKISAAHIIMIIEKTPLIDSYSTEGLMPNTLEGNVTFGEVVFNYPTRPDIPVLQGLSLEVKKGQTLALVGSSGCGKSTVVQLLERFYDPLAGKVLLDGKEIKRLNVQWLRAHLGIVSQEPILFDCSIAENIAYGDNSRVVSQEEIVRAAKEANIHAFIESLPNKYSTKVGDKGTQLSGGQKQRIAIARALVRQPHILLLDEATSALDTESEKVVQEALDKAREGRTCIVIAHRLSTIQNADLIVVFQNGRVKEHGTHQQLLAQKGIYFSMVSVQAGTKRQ

| EC50 [1] | inhibition (INH) [2] | efflux ratio at 2 h, 100 µM [3] | inhibition (INH) [5] | inhibition (INH) [7] | EC50 [9] | EC50 [10] | SMILES | Activity [4] | Activity [6] | Activity [8] |
| --- | --- | --- | --- | --- | --- | --- | --- | --- | --- | --- |
| 1.6 µM | Active | 4.5 | Not Active | Not Active | – | – | COc1cc(-c2ccc(O)cc2)ccc1CN1CCc2cc(OC)c(OC)cc2C1 | 15% | inactive | Non-Toxic |
| 6.2 µM | Active | 3.7 | Not Active | Not Active | – | – | COc1cc2c(cc1OC)CN(Cc1ccc(-c3ccc(O)cc3)c(F)c1)CC2 | – | – | – |
| – | Active | – | – | – | 0.69 µM | – | COc1cc2c(cc1OC)CN(Cc1ccc(-c3ccc(O)cc3)cc1)CC2 | 20% | inactive | – |
| 2.17 µM | Active | 4.5 | Not Active | Not Active | – | – | COc1cc2c(cc1OC)CN(Cc1ccc(-c3ccc(O)cc3F)cc1)CC2 | – | – | – |
| 2.8 µM | Active | 4.9 | Not Active | Not Active | – | – | COc1cc2c(cc1OC)CN(Cc1ccc(-c3ccc(O)c(F)c3)cc1)CC2 | – | – | – |
| 15.2 µM | Active | 2.9 | Not Active | Not Active | – | – | COc1cc2c(cc1OC)CN(Cc1ccc(-c3ccc(O)cc3)c([N+](=O)[O-])c1)CC2 | – | – | – |
| 1.86 µM | Active | 3.5 | Not Active | – | – | 62 µM | COc1cc2c(cc1OC)CN(Cc1ccc(-c3ccc(O)cc3OC)cc1)CC2 | 60% | inactive | Non-Toxic |
| 4.73 µM | Active | 4.1 | Not Active | Not Active | – | – | COc1cc2c(cc1OC)CN(Cc1ccc(-c3ccc(O)cc3)cc1F)CC2 | – | – | – |
| 2 µM | Active | 3.9 | Not Active | Not Active | – | – | COc1cc(-c2ccc(CN3CCc4cc(OC)c(OC)cc4C3)cc2)ccc1O | – | – | – |
| 12.7 µM | Active | 6.3 | Not Active | – | – | 28.9 µM | COc1cc2c(cc1OC)CN(Cc1ccc(-c3ccc(O)c([N+](=O)[O-])c3)cc1)CC2 | – | – | – |
| 1.51 µM | Active | 4.4 | Not Active | – | – | 38 µM | COc1cc2c(cc1OC)CN(Cc1ccc(-c3ccc(O)cc3)c(OC)c1)CC2 | 15% | inactive | Non-Toxic |
| 2.54 µM | Active | 11.2 | Not Active | Not Active | – | – | COc1cc2c(cc1OC)CN(Cc1ccc(-c3ccc(O)cc3[N+](=O)[O-])cc1)CC2 | – | – | – |
| 6.9 µM | Active | 7.5 | Not Active | Not Active | – | – | COc1cc2c(cc1OC)CN(Cc1ccc(-c3ccc(O)c(N)c3)cc1)CC2 | – | – | – |
| 8.4 µM | Active | 5.8 | Not Active | Not Active | – | – | COc1cc2c(cc1OC)CN(Cc1ccc(-c3ccc(O)cc3)cc1[N+](=O)[O-])CC2 | – | – | – |
| 5.4 µM | Active | 4.5 | Not Active | Not Active | – | – | COc1cc2c(cc1OC)CN(Cc1ccc(-c3ccc(O)cc3N)cc1)CC2 | – | – | – |

— ChEMBL document CHEMBL4257505, “New tetrahydroisoquinoline-based P-glycoprotein modulators: decoration of the biphenyl core gives selective ligands” (Medchemcomm, 2018)
